ChEMBL document CHEMBL1144823, “Blood-brain barrier penetration by two dermorphin tetrapeptide analogues: role of lipophilicity vs structural flexibility” (J Med Chem, 2008)
The source made the active and inactive calls. Where a SMILES comes first, the peptide text is derived from it. [ ]: non-standard residue; d: D form. dNMeA = CN[C@H](C)C(=O)O; Sar = CNCC(=O)O

Experiments:
Mu-type opioid receptor [1] = target: Mu-type opioid receptor (Rattus norvegicus, UniProt P33535); assay: Displacement of [3H]naloxone from mu opioid receptor in rat brain membrane; type: cell membranes
Procedure, shortened: (§1)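 Competitive displacement on rat brain membranes: [³H]naloxone for mu sites and [³H]deltorphin II for delta sites, giving IC50 values. Selectivity is expressed as IC50(mu)/IC50(delta).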

[2] = target: Delta-type opioid receptor (Rattus norvegicus, UniProt P33533); assay: Displacement of [3H]deltorphin2 from delta opioid receptor in rat brain membrane; type: cell membranes; procedure, shortened: as §1
[3] = target: Kappa-type opioid receptor (Cavia porcellus) (UniProt P41144); assay: Displacement of [3H]U-69593 from kappa opioid receptor in guinea pig brain membrane at 10 uM; type: cell membranes
Procedure, shortened: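 Displacement of [³H]U69,593 from guinea pig brain membrane sites, with test concentrations up to 10 µM.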

Rattus norvegicus = organism: Rattus norvegicus; assay: Ratio of IC50 for mu opioid receptor in rat brain to IC50 for delta opioid receptor in rat brain; type: tissue-based; procedure, shortened: as §1
Mu-type opioid receptor [4] = target: Mu-type opioid receptor (Cavia porcellus, UniProt P97266); assay: Agonist activity at mu opioid receptor in guinea pig ileum; type: functional, tissue-based
Procedure, shortened: (§2)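 Isolated guinea pig ileum and mouse vas deferens preparations. A [Leu⁵]enkephalin standard dose–response curve was run for each ileum and vas preparation. Compound IC50 values were normalized to that standard by a published procedure.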

[5] = target: Delta-type opioid receptor (Mus musculus, UniProt P32300); assay: Agonist activity at delta opioid receptor in mouse vas deferens; type: functional, tissue-based; procedure, shortened: as §2
Mus musculus [6] = assay: Analgesic activity in C57 mouse at 2 mg/kg, iv after 15 mins by tail flick test; type: functional, organism-based; design: dose 2 mg/kg
Procedure, shortened: (§3)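 Male C57 mice (20–25 g) housed in groups of five on a 12 h light-dark cycle. Peptide in saline was injected into the tail vein (10 mL/kg total) and flushed with saline; controls received saline. Warm-water (55 °C) tail-flick test, three trials, 15 s cutoff. %MPE = (post − control)/(cutoff − control) × 100, read at baseline, 5, 15, 30, 60 and 120 min. One-way ANOVA at each time point.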

Mus musculus [7] = assay: Analgesic activity in C57 mouse at 2 mg/kg, iv after 5 mins by tail flick test; type: functional, organism-based; design: dose 2 mg/kg; procedure, shortened: as §3

Chain of Mu-type opioid receptor (Cavia porcellus, UniProt P97266) (P97266 whole entry): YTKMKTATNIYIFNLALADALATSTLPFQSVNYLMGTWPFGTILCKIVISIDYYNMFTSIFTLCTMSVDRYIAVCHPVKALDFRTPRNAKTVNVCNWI
Chain of Delta-type opioid receptor (Rattus norvegicus, UniProt P33533) (P33533 whole entry): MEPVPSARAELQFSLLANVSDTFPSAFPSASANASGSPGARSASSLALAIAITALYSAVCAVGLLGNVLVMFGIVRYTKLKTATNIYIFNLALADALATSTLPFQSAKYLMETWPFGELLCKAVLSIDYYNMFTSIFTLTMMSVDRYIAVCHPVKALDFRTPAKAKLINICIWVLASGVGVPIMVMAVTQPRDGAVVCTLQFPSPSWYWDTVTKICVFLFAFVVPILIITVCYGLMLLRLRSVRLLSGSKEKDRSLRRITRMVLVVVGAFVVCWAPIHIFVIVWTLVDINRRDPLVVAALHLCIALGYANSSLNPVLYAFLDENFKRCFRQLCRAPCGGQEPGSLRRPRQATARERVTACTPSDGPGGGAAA
Chain of Kappa-type opioid receptor (Cavia porcellus) (P41144 whole entry): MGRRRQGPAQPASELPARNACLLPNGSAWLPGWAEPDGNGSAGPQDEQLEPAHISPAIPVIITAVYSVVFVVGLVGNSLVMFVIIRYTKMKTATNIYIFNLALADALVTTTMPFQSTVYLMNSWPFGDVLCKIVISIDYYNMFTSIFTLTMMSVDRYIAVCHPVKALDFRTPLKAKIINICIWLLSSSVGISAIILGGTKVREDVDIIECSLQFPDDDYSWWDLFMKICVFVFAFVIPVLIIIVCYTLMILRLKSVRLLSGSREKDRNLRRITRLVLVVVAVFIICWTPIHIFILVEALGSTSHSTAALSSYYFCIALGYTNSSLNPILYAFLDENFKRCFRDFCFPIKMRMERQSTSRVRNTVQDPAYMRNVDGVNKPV
Chain of Mu-type opioid receptor (Rattus norvegicus, UniProt P33535) (P33535 whole entry): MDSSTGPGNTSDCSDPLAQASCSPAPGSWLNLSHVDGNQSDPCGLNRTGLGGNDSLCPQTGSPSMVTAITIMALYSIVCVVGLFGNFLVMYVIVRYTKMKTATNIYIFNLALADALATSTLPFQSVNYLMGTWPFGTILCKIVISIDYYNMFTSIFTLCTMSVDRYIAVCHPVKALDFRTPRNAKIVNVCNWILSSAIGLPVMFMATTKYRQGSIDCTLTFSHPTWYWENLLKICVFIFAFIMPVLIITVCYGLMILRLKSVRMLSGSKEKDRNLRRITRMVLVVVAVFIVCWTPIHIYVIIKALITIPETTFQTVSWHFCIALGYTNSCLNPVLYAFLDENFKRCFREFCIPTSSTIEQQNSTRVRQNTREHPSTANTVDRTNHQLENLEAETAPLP
Chain of Delta-type opioid receptor (Mus musculus, UniProt P32300) (P32300 whole entry): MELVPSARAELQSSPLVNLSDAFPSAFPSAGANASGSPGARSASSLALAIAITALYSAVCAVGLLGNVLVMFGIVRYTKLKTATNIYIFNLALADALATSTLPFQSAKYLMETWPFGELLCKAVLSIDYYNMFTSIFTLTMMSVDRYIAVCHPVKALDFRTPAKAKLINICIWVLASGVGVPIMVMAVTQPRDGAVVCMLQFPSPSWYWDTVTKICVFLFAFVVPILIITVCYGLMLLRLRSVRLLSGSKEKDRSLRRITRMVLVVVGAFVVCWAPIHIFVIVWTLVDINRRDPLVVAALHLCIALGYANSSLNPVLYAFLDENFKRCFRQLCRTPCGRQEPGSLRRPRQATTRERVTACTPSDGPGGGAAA

Row | Compound | IC50 (Mu-type opioid receptor [1]) [µM] | IC50 [2] [µM] | Activity [3] | Ratio IC50 (Rattus norvegicus) | IC50 (Mu-type opioid receptor [4]) [µM] | IC50 [5] [µM] | Activity (Mus musculus [6]) | Activity (Mus musculus [7])
1 | C[C@H](C(=O)N[C@H]1Cc2ccccc2CN(CC(N)=O)C1=O)N1Cc2cc(O)ccc2C[C@H](N)C1=O | 20.8 | 17.8 | inactive | 1.17 | 3.64 | 30.3 |  | 
2 | C[C@H](C(=O)N[C@@H](Cc1ccccc1)C(=O)N(C)CC(N)=O)N(C)C(=O)[C@@H](N)Cc1ccc(O)cc1 (H-Y[dNMeA]F[Sar]-NH2) | 28.1 | 7.1 | inactive | 3.96 | 22 | 79.7 | Active | Active
